In ChEMBL document CHEMBL3526153, “Metabolism of gambogic acid in rats: a rare intestinal metabolic pathway responsible for its final disposition” (Drug Metab Dispos, 2011) one finds Drug metabolism and Retention_time data, which are given here for eight compounds.

Data set [1] is described as follows: Drug level in intestine (unknown origin) treated with gambogic acid. The data set is classed as ADME, tissue-based. In outline: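 Intestinal contents from undosed rats homogenized in 5 mL water. 100 μL of 1.0 mg/mL GA solution added, incubated about 24 h at 37 °C, duplicate. 1.0 mL extracted with ethyl acetate. LC-MS/MS with negative ESI, SIM at m/z 709.3 plus full and product-ion scans, acetonitrile gradient 50–90%.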

The nature of data set [2]: Retention time of the compound in Sprague-Dawley rat feces treated with gambogic acid at 4 mg/kg, iv measured over 24 hrs by LC-DAD-MS/MS analysis. The data set is classed as ADME, organism-based. The arrangement: dose 4 mg/kg, route intravenous. The settings on record: in vivo. Summed up: (§1)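 SD rats (250 ± 20 g), n=4, given GA 4 mg/kg i.v. via tail vein in 2 mL; feces pooled 0–24 h and stored at −20 °C. Feces (0.6 g) homogenized in 50% acetonitrile, sonicated, centrifuged, filtered, then ethyl acetate extraction. Analysed by C18 LC-DAD-MS/MS (gradient 38–80% acetonitrile, 10 mM ammonium acetate, 40 °C), negative ESI.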

The nature of data set [3]: Drug level in Sprague-Dawley rat gut treated with gambogic acid at 4 mg/kg, iv. It is filed as ADME, organism-based. Also on record: dose 4 mg/kg, route intravenous. The following applies: in vivo.
Another data set relates to Plasma. As to the kind of experiment: Drug level in Sprague-Dawley rat plasma treated with gambogic acid at 4 mg/kg, iv measured over 4 hrs by LC-DAD-MS/MS analysis. Also on record: dose 4 mg/kg, route intravenous. It is filed as ADME, organism-based. The settings on record: in vivo. In outline:
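Six SD rats given GA 4 mg/kg i.v. via tail vein. Tail blood taken into heparin at 0.033–4 h; plasma separated at 3000 × g, 4 °C, and pooled 0–4 h. 1 mL extracted with 4 mL ethyl acetate, dried, reconstituted. Isocratic 68% acetonitrile, LC-MS/MS in negative ESI.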

The nature of data set [4]: Retention time of the compound in Sprague-Dawley rat bile treated with gambogic acid at 4 mg/kg, iv measured over 24 hrs by LC-DAD-MS/MS analysis. The settings on record: in vivo. It is filed as ADME, organism-based. Also on record: dose 4 mg/kg, route intravenous. Summed up:
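SD rats, n=4, bile-duct cannulated under chloral hydrate and allowed 1 h recovery. GA 4 mg/kg i.v.; bile collected on ice, pooled 0–24 h. C18 LC-DAD-MS/MS at 0.25 mL/min with acetonitrile gradient (38% to 80%) in 10 mM ammonium acetate, 40 °C, negative ESI.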

Data set [5] in a line: Drug level in PBS buffer treated with gambogic acid at 50 uM preincubated for 10 mins followed by NADPH addition measured after 1 hr by LC-DAD-MS/MS analysis in absence of liver microsomes. It is filed as physicochemical. In outline:
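Control incubation with no microsomes: GA 50 μM (added in 5.0 μL acetonitrile) in 0.1 M PBS pH 7.4, 1.0 mL, preincubated 10 min at 37 °C with shaking. NADPH added to 6.0 mM final, then 1 h at 37 °C, duplicate. Stopped with ice-cold acetonitrile, centrifuged, supernatant dried under N2, reconstituted in mobile phase. LC-MS/MS with negative ESI, isocratic 65% acetonitrile.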
(Liver microsomes are a subcellular fraction often used to study metabolism.)

A short description of data set [6]: Drug level in Sprague-Dawley rat feces treated with gambogic acid at 4 mg/kg, iv measured over 24 hrs by LC-DAD-MS/MS analysis. It is filed as ADME, organism-based. Also on record: dose 4 mg/kg, route intravenous. The settings on record: in vivo. Summed up: as §1
Data set [7] is described as follows: Drug level in rat liver microsomes assessed as CYP450-mediated compound formation treated with gambogic acid at 50 uM preincubated for 10 mins followed by NADPH addition measured after 1 hr by LC-DAD-MS/MS analysis. The data set is classed as ADME. Summed up: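 GA 50 µM with rat liver microsomes 1.0 mg/mL in 0.1 M PBS pH 7.4, pre-incubated 10 min at 37 °C. Started with NADPH (6.0 mM final) and run 1 h at 37 °C. Controls lacked NADPH or microsomes; duplicate. Stopped with ice-cold acetonitrile, centrifuged, supernatant dried and reconstituted. Isocratic LC (65% acetonitrile), negative-ion ESI MS/MS.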

In the next data set the test system is Liver microsome. Nature of the data set: Drug level in rat liver microsomes treated with gambogic acid at 50 uM preincubated for 10 mins followed by UDPGA addition measured after 2 hrs by LC-MS/MS analysis. It is filed as ADME. In outline:
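Rat liver microsomes 1.0 mg/mL pretreated with alamethicin 50 μg/mg protein. GA 50 μM, saccharic acid-1,4-lactone 6 mM, in 0.05 M Tris-HCl pH 7.4. Preincubated 10 min at 37 °C, started with UDPGA (6.0 mM final), run 2 h at 37 °C, duplicate. Quenched with ice-cold acetonitrile. LC-MS/MS in negative ESI with acetonitrile gradient 50–95%.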

SMILES strings stand for the structures.

Take `CC(C)=CCC[C@]1(C)C=Cc2c(O)c3c(c(CC=C(C)C)c2O1)O[C@]12C(C3=O)[C@@H](S(=O)(=O)O)[C@@H]3C[C@H]1C(C)(C)O[C@@]2(C/C=C(/C)C(=O)O)C3=O` (stereo not given in full): the Drug metabolism result in data set [1] and in data set [3] was “metabolite_detected” in each case. The Retention_time in data set [2] amounted to 19.4 min.
For `CC(C)=CCC[C@]1(C)C=Cc2c(O)c3c(c(CC=C(C)C)c2O1)O[C@]12C(C3=O)C(O)[C@@H]3C[C@H]1C(C)(C)O[C@@]2(C/C=C(/C)C(=O)O)C3=O` (stereo not given in full), the Drug metabolism entry (in the data set on Plasma; in data set [5]; in data set [6]; in data set [7]) was “metabolite_detected” throughout. In [4], the Retention_time is recorded as 39.5 min.
The compound `CC(C)=CCC[C@]1(C)C=Cc2c(O)c3c(c(CC=C(C)C)c2O1)O[C@]12C(=C[C@@H]4C[C@H]1C(C)(C)O[C@@]2(C/C=C(/C)C(=O)O[C@@H]1O[C@H](C(=O)O)[C@@H](O)[C@H](O)[C@H]1O)C4=O)C3=O` had a Retention_time in [4] of 23.6 min. The Drug metabolism result (in the data set on Liver microsome; in data set [6]) was “metabolite_detected” each time.
For the compound `CC(C)=CCC[C@]1(C)C=Cc2c(O)c3c(c(CC=C(C)C)c2O1)O[C@]12C(C3=O)C(O[C@@H]3O[C@H](CO)[C@@H](O)[C@H](O)[C@H]3O)[C@@H]3C[C@H]1C(C)(C)O[C@@]2(C/C=C(/C)C(=O)O)C3=O` (stereo not given in full), the Retention_time in data set [4] stood at 38.7 min.
As to `CC(C)=CCC[C@]1(C)C=Cc2c(O)c3c(c(CC=C(C)C)c2O1)O[C@]12C(=C[C@@H]4C[C@H]1C(C)(C)O[C@@]2(C/C=C(/C)C(=O)O[C@@H]1O[C@H](CO)[C@@H](O)[C@H](O)[C@H]1O)C4=O)C3=O`, in data set [4], the Retention_time came out at 40.3 min.
In the case of `CC(C)=CCC[C@]1(C)C=Cc2c(O)c3c(c(CC=C(C)C)c2O1)O[C@]12C(C3=O)[C@H](S(=O)(=O)O)[C@@H]3C[C@H]1C(C)(C)O[C@@]2(C/C=C(/C)C(=O)O)C3=O` (stereo not given in full), the Drug metabolism result in data set [1] and in data set [3] was “metabolite_detected” each time. The Retention_time in data set [2] is recorded as 16.9 min.
With `CC(C)=CCC[C@]1(C)C=Cc2c(O)c3c(c(CC=C(C)C)c2O1)O[C@]12[C@H]4C[C@H](C(=O)[C@]1(C/C=C(/C)C(=O)O)OC4(C)C)C1OC12C3=O` (stereo not given in full), the Retention_time in data set [4] turned out to be 43.8 min. Also, the Drug metabolism result in data set [6] and in data set [7] was “metabolite_detected” each time.
`CC(C)=CCC[C@]1(C)C=Cc2c(O)c3c(c(CC=C(C)C)c2O1)O[C@]12[C@H]4C[C@H](C(=O)[C@]1(C/C=C(/C)C(=O)O[C@@H]1O[C@H](CO)[C@@H](O)[C@H](O)[C@H]1O)OC4(C)C)C1OC12C3=O` (stereo not given in full) displayed a Retention_time in data set [4] of 39 min.
